Series [1] in a line: Inhibition of recombinant EBNA1 binding to biotin-labeled Epstein-Barr virus OriP hairpin DNA EBNA1 site 1 assessed as dissociation constant by SPR assay. Further details: species or system human gammaherpesvirus 4.
Series [2] can be described thus: Inhibition of recombinant EBNA1 binding to biotin-labeled Epstein-Barr virus OriP hairpin DNA EBNA1 site 1 mutant assessed as dissociation constant by SPR assay. On the set-up: species or system human gammaherpesvirus 4. Put shortly:
(§1)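 SPR on a streptavidin-coated chip (about 16 000 RU) carrying biotinylated short hairpin DNA, loaded at 200 nM and immobilized to about 700–900 RU. Run in HBS-EP (10 mM HEPES pH 7.4, 150 mM NaCl, 3 mM EDTA, 0.005% P20) at 25 °C. Polyamides were diluted first in ultrapure water, then into a concentration gradient. ka and kd were fitted from sensorgrams.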
On the technique in general: SPR reads the build-up and loss of mass on a sensor chip optically.

Series [3] is described as follows: Inhibition of recombinant EBNA1 binding to biotin-labeled Epstein-Barr virus OriP hairpin DNA EBNA1 site 2 assessed as dissociation constant by SPR assay. On the set-up: species or system human gammaherpesvirus 4.
Series [4] in a line: Inhibition of recombinant EBNA1 binding to biotin-labeled Epstein-Barr virus OriP hairpin DNA EBNA1 site 2 mutant assessed as dissociation constant by SPR assay. On the set-up: species or system human gammaherpesvirus 4. Put shortly: as §1
In series [5] the test system is human gammaherpesvirus 4. The series can be described thus: Inhibition of recombinant EBNA1 binding to biotin-labeled Epstein-Barr virus OriP hairpin DNA EBNA1 site 1 assessed as reduction in RU increase at 200 nM by SPR assay. Put shortly: (§2)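 SPR in HBS-EP (10 mM HEPES pH 7.4, 150 mM NaCl, 3 mM EDTA, 0.005% P20) at 25 °C. Biotin hairpin DNA (200 nM) captured at 700–900 RU on streptavidin. Polyamide (200 nM) injected at 25 μL/min for 4 min with no dissociation phase, then 100 nM recombinant EBNA1 for 3 min. Relative reduction in RU rise recorded.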

Series [6] deals with human gammaherpesvirus 4. Nature of the series: Inhibition of recombinant EBNA1 binding to biotin-labeled Epstein-Barr virus OriP hairpin DNA EBNA1 site 2 assessed as reduction in RU increase at 200 nM by SPR assay. A digest of the protocol:
as §2

The test system of series [7] is Human gammaherpesvirus 4. The series can be described thus: Inhibition of Epstein-Barr virus-induced human Raji cell proliferation assessed reduction in cell viability at 10 uM measured at day 3 and day 6 post dose following media refreshment every 3 days trypan blue dye-based assay. The class given is functional, organism-based. A digest of the protocol: (§3)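 5 × 10^5 cells in 2 mL medium with 10 μM polyamide. After 3 days an equal volume of fresh medium containing polyamide was added. Living cells counted by 0.4% trypan blue exclusion at days 3 and 6. Significance by one-way ANOVA.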

The test system of series [8] is Human gammaherpesvirus 4. Nature of the series: Inhibition of Epstein-Barr virus-induced human Daudi cell proliferation assessed reduction in cell viability at 10 uM measured at day 3 and day 6 post dose following media refreshment every 3 days trypan blue dye-based assay. The class given is functional, organism-based. Put shortly: as §3
For series [9], the system named is MOLT-4. Nature of the series: Cell growth inhibition of human MOLT4 cells at 10 uM measured at day 3 and day 6 following media refreshment every 3 days by trypan blue dye-based assay. It is filed as functional. Put shortly: as §3
Series [10] has as its system Human gammaherpesvirus 4. The series can be described thus: Inhibition of Epstein-Barr virus-induced human Daudi cell proliferation after 72 hrs by MTT assay. It is filed as functional. The conditions noted are these: human gammaherpesvirus 4, Daudi. A digest of the protocol: (§4)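 Suspension cells seeded at 7 × 10^3 per well, adherent at 3 × 10^3 per well, in quadruplicate across a concentration series. Grown 72 h, then viability relative to control read by MTT. GI50 from sigmoidal dose–response fit; at least triplicate experiments. RPMI-based medium for suspension lines, high-glucose DMEM for MDA-MB-231, both with 10% FBS, 5% CO2, 37 °C.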
For orientation: Tetrazolium dyes change colour on reduction, which living cells bring about.

Series [11] relates to Human gammaherpesvirus 4. The series can be described thus: Inhibition of Epstein-Barr virus-induced human Raji cell proliferation after 72 hrs by MTT assay. The class given is functional. The conditions noted are these: human gammaherpesvirus 4, Raji. Put shortly:
as §4

The test system of series [12] is Human gammaherpesvirus 4. Nature of the series: Inhibition of Epstein-Barr virus-induced […] cell proliferation after 72 hrs by MTT assay. The class given is functional. The note with it: human gammaherpesvirus 4, B-95-8, 72 h. Put shortly:
as §4

Series [13] has as its system NALM-6. Nature of the series: Cell growth inhibition of human NALM6 cells after 72 hrs by MTT assay. The class given is functional. The conditions noted are these: NALM-6, 72 h. A digest of the protocol: as §4
The test system of series [14] is RPMI-8226. The series can be described thus: Cell growth inhibition of human RPMI8226 cells after 72 hrs by MTT assay. It is filed as functional. The note with it: RPMI-8226, 72 h. A digest of the protocol:
as §4

Series [15] relates to MOLT-4. Nature of the series: Cell growth inhibition of human MOLT4 cells after 72 hrs by MTT assay. It is filed as functional. The conditions noted are these: MOLT-4, 72 h. Put shortly:
as §4

Series [16] relates to Jurkat. The series can be described thus: Cell growth inhibition of human Jurkat cells after 72 hrs by MTT assay. The class given is functional. Put shortly: as §4
The subject of series [17] is MDA-MB-231. The series can be described thus: Cell growth inhibition of human MDA-MB-231 cells after 72 hrs by MTT assay. The class given is functional. The conditions noted are these: MDA-MB-231, 72 h. Put shortly: as §4
Series [18] concerns Raji. The series can be described thus: Inhibition of EBNA1 binding to Epstein-Barr virus OriP DNA in human Raji cells assessed as reduction in EBV copy number at 10 uM after 120 hrs by qRT-PCR analysis. It is filed as cell-based. The note with it: human gammaherpesvirus 4. A digest of the protocol:
(§5)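 Raji (5 × 10^5), B95-8 (5 × 10^5) or Daudi (1 × 10^6) cells cultured with 10 μM polyamide. Genomic DNA extracted at intervals (Raji every 24 h). SYBR real-time PCR in triplicate: 95 °C 5 min, then 40 cycles of 95 °C 10 s / 60 °C 30 s, followed by melt curve. EBV copies relative to cellular DNA by ΔΔCt.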
A general note: Quantitative PCR measures a nucleic acid by following its amplification.

Series [19] has as its system Raji. The series can be described thus: Inhibition of EBNA1 binding to Epstein-Barr virus OriP DNA in human Raji cells at 10 uM after 24 to 48 hrs by chIP assay. The conditions noted are these: human gammaherpesvirus 4. It is filed as cell-based. A digest of the protocol: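 Raji cells with 10 μM polyamide, 8 × 10^6 harvested at 0, 24 and 48 h. Formaldehyde fixation, enzymatic chromatin ChIP; 2% input kept. IP overnight with 1 μg anti-EBNA1 or mouse IgG1, magnetic-bead capture. OriP detected by SYBR qPCR (95 °C 5 min; 40 cycles of 95 °C 15 s / 60 °C 60 s). ΔΔCt relative to input.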

The subject of series [20] is Raji. The series can be described thus: Inhibition of EBNA1 binding to Epstein-Barr virus OriP DNA in human Raji cells assessed as reduction in EBNA1 protein expression up to 20 uM after 24 hrs by Western blot analysis. It is filed as cell-based. The note with it: human gammaherpesvirus 4. Put shortly: (§6)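 Raji cells exposed 24 h to 0, 1, 2, 5, 10 or 20 μM. Cells lysed in nondenaturing buffer with protease inhibitors and run on 10% SDS-PAGE, then PVDF. Membranes probed overnight at 4 °C for EBNA1, EBNA2 and GAPDH, HRP secondary 1 h, chemiluminescent detection. At least triplicate.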

In series [21] the test system is Raji. The series can be described thus: Inhibition of EBNA1 binding to Epstein-Barr virus OriP DNA in human Raji cells assessed as reduction in EBNA2 protein expression up to 20 uM after 24 hrs by Western blot analysis. The class given is cell-based. The conditions noted are these: human gammaherpesvirus 4. A digest of the protocol:
as §6

Series [22] relates to Daudi. The series can be described thus: Inhibition of EBNA1 binding to Epstein-Barr virus OriP DNA in human Daudi cells assessed as reduction in EBV copy number at 10 uM after 120 hrs by qRT-PCR analysis. It is filed as cell-based. The note with it: human gammaherpesvirus 4. Put shortly:
as §5

Series [23] has as its system human gammaherpesvirus 4. Nature of the series: Inhibition of EBNA1 binding to Epstein-Barr virus OriP DNA in […] cells assessed as reduction in EBV copy number at 10 uM after 120 hrs by qRT-PCR analysis. The class given is cell-based. Put shortly: as §5
Series [24] has as its system Human gammaherpesvirus 4. The series can be described thus: Inhibition of Epstein-Barr virus-induced human Raji cell proliferation xenografted in Balb/c mouse assessed as reduction in tumor size at 5 mg/kg, sc administered every 3 days for 25 days and measured every 3 days before drug injection. It is filed as functional, organism-based. A digest of the protocol:
(§7)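 Female Balb/c nude mice given 1 × 10^7 Raji cells sc in left flank (in 100 μL serum-free RPMI). Dosing began at tumor ~50 mm3 (L × W × 1/2W). Compound in 100 μL 5% DMSO/0.9% NaCl, injected sc around tumor every 3 days, eight injections; vehicle n = 6, treated groups n = 7. Tumor size and body weight taken before each injection. Tumor DNA analysed by real-time PCR for relative EBV copy number.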

Series [25] deals with Human gammaherpesvirus 4. The series can be described thus: Inhibition of Epstein-Barr virus-induced human Raji cell proliferation xenografted in Balb/c mouse assessed as reduction in tumor size at 10 mg/kg, sc administered every 3 days for 25 days and measured every 3 days before drug injection. It is filed as functional, organism-based. Put shortly: as §7
Series [26] deals with Human gammaherpesvirus 4. The series can be described thus: Antiviral activity against Epstein-Barr virus positive human Raji cells xenografted in Balb/c mouse assessed as reduction in EBV DNA copy at 5 to 10 mg/kg, sc administered every 3 days for 25 days. The class given is functional, organism-based. Put shortly: as §7
Series [27] in a line: Toxicity in Balb/c mouse infected with Epstein-Barr virus positive human Raji cells assessed as body weight loss at 5 to 10 mg/kg, sc administered every 3 days for 25 days and measured every 3 days before drug injection. The note with it: in vivo. The class given is organism-based. A digest of the protocol:
as §7

The source made the active and inactive calls. The rule behind the calls is not given here.

Regarding `CN(C)CCCNC(=O)c1cc(NC(=O)c2nc(NC(=O)c3cc(NC(=O)c4cc(NC(=O)[C@H](N)CCNC(=O)c5cc(NC(=O)c6cc(NC(=O)c7cc(NC(=O)c8nccn8C)cn7C)cn6C)cn5C)cn4C)cn3C)cn2C)cn1C`, the Kd (in general, the free concentration of one partner at which half of the binding sites on the other are occupied at equilibrium, for simple one-to-one binding) in series [1] was found to be 0.0015 µM; in series [2] it was 0.0252 µM; in [3], 0.00452 µM; in [4], 0.0206 µM. For the same compound, the fold change (FC) in [5] worked out at 0.646; in series [6], 0.524. For the same compound, the inhibition result in [7] and in [8] was “Active” throughout. Besides, in [9], the “growth inhibition (GI)” value was “inactive”. The GI50 (commonly the concentration giving 50% growth inhibition) in [10] stood at 12.9 µM; in [11], 29.4 µM; in [12], 30.2 µM; in series [13] it was 41.9 µM; in series [14], 43.9 µM; in series [15], 30.3 µM. For the same compound, the 50% growth inhibitory concentration (GI50) in [16] and in series [17] was more than 100 µM throughout. In addition, the inhibition entry in [18], in series [19], in [20] and in series [21] was “inactive” each time.
Consider `CN(C)CCCNC(=O)c1cc(NC(=O)c2nc(NC(=O)c3cc(NC(=O)c4cc(NC(=O)[C@@H](CCNC(=O)c5cc(NC(=O)c6cc(NC(=O)c7cc(NC(=O)c8nccn8C)cn7C)cn6C)cn5C)NC(=O)CCCOc5ccc(-c6nc7cc(-c8nc9cc(N%10CCN(C)CC%10)ccc9[nH]8)ccc7[nH]6)cc5)cn4C)cn3C)cn2C)cn1C`, for which the Kd stood at 0.0228 µM in [1], 0.747 µM in series [2], 0.0129 µM in series [3] and 0.187 µM in series [4]. Also, the fold change (FC) in series [5] came out at 0.583; in [6], 0.412. Besides, the inhibition result in [7], in series [8], in [18], in series [22], in series [23] and in series [19] was “Active” throughout. Moreover, the inhibition result in series [24] and in [25] was “Active” each time. Also, the “growth inhibition (GI)” value in series [9] is “inactive”. The GI50 stood at 4.02 µM in [10]; 8 µM in [11]; 9.42 µM in series [12]; 22.2 µM in series [13]; 24.5 µM in [14]; 25 µM in series [15]. Moreover, the GI50 in series [16] and in series [17] was more than 100 µM in each case. Further, the inhibition result in [20] and in [21] was “Dose-dependent effect” each time. Moreover, the result in series [26] was Active. The Activity result in series [27] is listed as “Non-Toxic”.
In the case of `CN(C)CCCNC(=O)c1cc(NC(=O)c2cc(NC(=O)c3cc(NC(=O)c4cc(NC(=O)[C@@H](CCNC(=O)c5cc(NC(=O)c6cc(NC(=O)c7nc(NC(=O)c8nccn8C)cn7C)cn6C)cn5C)NC(=O)CCCOc5ccc(-c6nc7cc(-c8nc9cc(N%10CCN(C)CC%10)ccc9[nH]8)ccc7[nH]6)cc5)cn4C)cn3C)cn2C)cn1C`, the Kd in series [1] was found to be 0.335 µM; in series [3], 0.263 µM. The fold change (FC) in series [5] amounted to 0.091; in series [6], 0.088. In series [18], the inhibition result is “inactive”.
